# From PubChem
# Dynein transport: dynein cargo transport inhibition | z-score, hits read low | 220,000 compounds, 0.47% hits | AID 1381 | 3617.4 mouse cells, GR-EGFP nuclear translocation imaging; test concentration mostly 20 µM; stimulated with dexamethasone, 1 µM; hits give low values;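 active = plate z-score of nuclear minus cytoplasmic receptor signal below a set negative limit, without overly bright fluorescence or cell loss, cut at about -3.5 in these data, passing the limit was not always enough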;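 also: z-score of nuclear minus cytoplasmic ring GR-EGFP intensity difference per well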
#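 Buffer or medium: Induction medium lacking tetracycline, stripped serum | Also added: Dexamethasone agonist, 1.0 µM final, for 30 min | Timing: 48 h induction, 1 h compound, 30 min dex at 37 °C | Detection: Formaldehyde fixation, Hoechst nuclear stain, 10x automated fluorescence imaging | Measure: Nuclear versus cytoplasmic GR-EGFP signal, averaged per well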
# ABCB6 inh 2: blocks the human ABCB6 transporter; fluorescence ratio to DMSO, % at 10 µM; 360,000 compounds, 0.19% hits; AID 602162; Q9NP58; K562-ABCB6 porphyrin accumulation, flow cytometry, 1 h; hits give low values;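 active = fluorescence ratio to DMSO below 75%, the collection mean minus 3 SD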;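 also: signal is porphyrin accumulated inside mitochondria; 100% equals median channel fluorescence of DMSO control wells; lower ratio means ABCB6 inhibition with less porphyrin fluorescence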
# p-CIP stab down: p/CIP protein destabilization; decrease of EGFP signal, % at 10 µM; AID 1984; F442A p/CIP-EGFP cells, EGFP fluorescence, 16 h; 290,000 compounds, 0.01% hits;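 active = EGFP signal decrease of at least 30% at 10 µM or well 3 SD below plate mean, unless failing retest; inactive = the rest, including hits failing retest or dose response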
# V-ATPase pHluor: yeast V-ATPase proton transport regulation by pHLuorin. S. cerevisiae, pHLuorin cytosolic pH fluorescence. response, % at 10 µM. 350,000 compounds, 0.37% hits; in the data active = response mostly above about 7.3%, no sharp cut-off; inactive = mostly below about 5.4%; also: actives read high
# Cl transport mod: modulates chloride dependent transport by human KCC2 | KCC2 cells, thallium flux FluoZin-2 fluorescence | Q9H2X9 | 190,000 compounds, 2.2% hits | AID 1456 | B-score of Tl+ flux slope (higher = more flux/activation; lower = inhibition) at 10 µM;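 active = thallium flux slope and its plate-corrected score both differing from the plate sample mean at a set confidence after two filtering rounds, in either direction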;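 also: slope of fluorescence scaled to starting intensity during 10 to 20 s after thallium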
# ABCB6 inh CP1: inhibitors of human ABC transporter ABCB6 | shares compounds with ABCB6 inh 2 | 700 tested, under 10 active | ratio response (% of DMSO), % at 10 µM | K562-ABCB6 porphyrin accumulation, flow cytometry, 1 h; hits give low values;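 active = repeat-averaged ratio response below 75% of DMSO, the collection mean minus 3 SD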;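 also: median porphyrin fluorescence at 575 nm with 488 nm excitation from mitochondria; lower ratio means less porphyrin signal so ABCB6 inhibition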
# K562 vector FC: activity in empty-vector K562 counter-screen for ABCB6 inhibitors; K562 empty-vector cells, flow cytometry fluorescence, 1 h; shares compounds with ABCB6 inh 2; 25 tested, under 10 active; percent response (fluorescence), % at 100 µM;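 active = compounds whose half-maximal effective concentration is below 100 µM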
# * hit, by the source's call; . = no result shown. Many of the other results were omitted from the sample, so hits are more common in it than they were.
SMILES,Dynein transport,ABCB6 inh 2,p-CIP stab down,V-ATPase pHluor,Cl transport mod,others
Cc1cccc(CS(=O)(=O)c2ncc(Cl)c(C(=O)Nc3nnc(C(C)C)s3)n2)c1,.,103.0,-33.3,-2.4,.,K562 vector FC=241.4
Cc1c(C(=O)NCc2ccccc2C(F)(F)F)sc(=O)n1Cc1ccc(S(=O)(=O)N(C)C)cc1,.,103.0,.,.,.,
CNc1oc(C)nc1S(=O)(=O)c1ccc(C)cc1,-0.697,84.0,0.4,-4.6,.,
CC(=O)/C(N=Nc1ccc2c(c1)OCO2)=C(\C)O,0.192,74.0*,6.6,-3.8,1.02,ABCB6 inh CP1=102.0
O=C(COC(=O)CCCC1=NS(=O)(=O)c2ccccc2N1)Nc1ccccc1,.,98.0,-9.0,-0.4,.,ABCB6 inh CP1=99.0
Cc1ccccc1OCC(=O)OCC(=O)c1ccc(OCc2ccccc2)cc1,-0.0232,100.0,-7.2,2.9,-3.84,
CCC(CC)COC(=O)C1=C(C)NC(=O)NC1c1cccc([N+](=O)[O-])c1 (stereo not given),.,107.0,-12.4,0.4,.,
NS(=O)(=O)c1ccc(CCNC(=O)CCCNC(=O)c2ccc(Cl)cc2)cc1,.,67.0*,-5.0,-2.4,.,ABCB6 inh CP1=98.0
CC(=O)Nc1ccc(-c2ccnc3c2CC(C(=O)Nc2ccccc2)O3)cc1 (stereo not given),.,101.0,.,.,.,ABCB6 inh CP1=95.0
COCCNC(=S)N/N=C(\C)c1ccc(OC)cc1,-0.287,98.0,3.4,0.9,-0.0879,
Cc1nc(-c2ccccc2)sc1C1(C)CC(c2cccc(F)c2)=NO1 (stereo not given),.,95.0,.,5.0,.,
Cc1cccc(N2C(=O)C3C4C=CC(C5CC45)C3C2=O)n1 (stereo not given),1.38,100.0,-9.6,-3.7,0.524,
COc1ccc(F)cc1-c1cc(NC=O)c2ncc(-c3cc(OC)c(OC)c(OC)c3)n2c1,.,101.0,.,.,.,
CC(CCc1ccccc1)NC(=O)CCNC(=O)c1ccccc1Cl (stereo not given),.,93.0,.,1.8,.,
COc1ccc(/C(C)=N\O)cc1OC,-0.626,100.0,-12.0,-3.5,0.495,
Cc1ccc(CNc2nc(N)c([N+](=O)[O-])c(Nc3cccc(F)c3)n2)cc1,-0.915,101.0,-2.0,5.2,0.118,
CCOC(=O)CN1C(c2ccc(O)cc2)Nc2ccc(Br)cc2C1c1ccccc1 (stereo not given),1.88,73.0*,0.4,-0.9,0.488,ABCB6 inh CP1=95.0
Nc1nc2ccccc2n1/N=C/c1ccc2c(c1)OCO2,-0.0978,90.0,2.5,-0.3,-0.58,
C/C=C(\C)CN1CCN(c2cccc(C)c2C)CC1,-0.744,24.0*,-3.3,0.0,1.24,ABCB6 inh CP1=95.0
CC1CCCC(NC(=O)C2N(CCCN3CCCC3)C(=O)C3C(C(=O)Nc4cccc(Cl)c4)C4C=CC32O4)C1C (stereo not given),.,97.0,-1.9,-1.8,.,
CCc1nnc(NC(=O)c2nc(S(=O)(=O)Cc3cccc(C)c3)ncc2Cl)s1,.,108.0,-9.0,-4.2,.,K562 vector FC=220.1
CCCOc1ccc(-c2c(C(=O)N/N=C/c3cccs3)nnn2-c2nonc2N)cc1,.,92.0,-4.1,1.2,.,
Cc1ccc(S(=O)(=O)/N=C2/NC(=O)/C(=C\c3ccccc3)S2)cc1,.,97.0,.,-3.8,.,
Clc1ccc(Cl)c(OCCN2CCCC2)c1,.,49.0*,-7.8,1.4,.,ABCB6 inh CP1=105.0
CCn1c(SCC(=O)Nc2ccc3c(c2)oc2ccccc23)nnc1-c1ccc(N)cc1,0.392,93.0,-13.1,0.6,.,
SMILES,Dynein transport,ABCB6 inh 2,p-CIP stab down,V-ATPase pHluor,Cl transport mod,others
CCc1nnc(NC(=O)c2nc(S(=O)(=O)Cc3ccc(C)cc3)ncc2Cl)s1,.,101.0,-16.8,1.4,.,K562 vector FC=228.6
Fc1ccc(C2N(c3ccccc3)C(=S)N3CCCN23)cc1 (stereo not given),1.12,90.0,-6.9,-4.3,-1.73,
Cc1ccc(CS(=O)(=O)c2ncc(Cl)c(C(=O)Nc3ccc(OC(F)F)cc3)n2)cc1,.,62.0*,-13.6,-4.0,.,K562 vector FC=309.8
CCOc1ccccc1NC(=O)c1nc(S(=O)(=O)Cc2cccc(C)c2)ncc1Cl,.,41.0*,-29.6,3.3,.,K562 vector FC=269.2
C/C=C(\C)CN1CCN(c2ccccc2F)CC1,0.228,99.0,0.2,-1.1,.,
CC(=O)Nc1ccc(NC(=O)C2Cc3c(-c4cccc(C(C)=O)c4)ccnc3O2)cc1 (stereo not given),.,102.0,.,.,.,ABCB6 inh CP1=102.0
